UBC13 inh: inhibitors of human UBC13 polyubiquitin chain formation. P61088. 330,000 tested, 0.47% active. TR-FRET. inhibition, % at 20 µM; in the data active = inhibition above about 45%, passing the limit was not always enough
IDE cell activ: boosts human insulin-degrading enzyme activity in HEK cells. FAbeta-B cleavage, fluorescence polarization; 0% vehicle, 100% cell-free pure enzyme wells. activation, % at 5.96 µM. 340,000 tested, 0.073% active. AID 493087;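 active = activation above the mean of all tested compounds plus 3 SD, set per screening campaign, cut at about 17% in these data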
proCasp7 act: activates human procaspase-7, counter-screen for procaspase-3 activators; P55210; recombinant procaspase-7, Ac-DEVD-pNA absorbance 405 nm; D23A/D198A/D206A triple mutant, cannot self-cleave; scale: DMSO 0, 5 µM enzyme 100; activation, % at 8.5 µM; 330,000 tested, 0.093% active; AID 463210;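 active = percent activation above the screen-wide mean plus 3 SD, cut at about 25% in these data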
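Replicates: singlicate. Assay system: Procaspase-7 triple mutant (PC-7 D3A). Signal: 405 nm absorbance of p-nitroaniline. Times: 1 h preincubation, 2 h reaction. Buffer or medium: Zinc-free HEPES pH 7.4 with 300 mM NaCl, 0.01% Triton X-100. Also added: DEVD-pNA substrate. Benchmarks: DMSO wells as 0%, DMSO with 5 µM added PC-7 as 100%.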
PHOSPHO1 block: inhibitors of human PHOSPHO1 phosphatase. recombinant PHOSPHO1, absorbance phosphatase assay. inhibition, % at 13.3 µM. 290,000 tested, 1.1% active. AID 1565; in the data active = inhibition above about 60%
IDE cell inh: inhibitors of human insulin-degrading enzyme in cells | HEK cells, FAbetaB cleavage, fluorescence polarization | inhibition, % at 5.59 µM | 320,000 tested, 0.41% active;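 active = percent inhibition above the average of all tested compounds plus 3 SD, set per screening campaign, cut at about 16% in these data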;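 also: IDE supplied by intact live HEK cells; FP after avidin binding of uncleaved biotin substrate so inhibition keeps polarization high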
procasp3 activ: activators of human procaspase-3 | recombinant procaspase-3 D3A, Ac-DEVD-pNA absorbance 405 nm | activation, % at 8.5 µM | 330,000 tested, 0.11% active | AID 463141;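 active = activation above the mean of all tested compounds plus 3 SD, cut at about 21% in these data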
Target sequence (P42574 whole entry D9A/D28A/D175A): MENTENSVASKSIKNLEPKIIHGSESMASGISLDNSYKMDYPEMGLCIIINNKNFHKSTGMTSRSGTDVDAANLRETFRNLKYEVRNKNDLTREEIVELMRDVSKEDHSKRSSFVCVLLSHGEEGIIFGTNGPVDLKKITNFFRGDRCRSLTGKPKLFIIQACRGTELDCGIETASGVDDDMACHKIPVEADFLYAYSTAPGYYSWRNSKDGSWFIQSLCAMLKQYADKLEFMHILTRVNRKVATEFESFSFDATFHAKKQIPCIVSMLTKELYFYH
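Evaluation: percent activation relative to control range; Material: Procaspase-3 D3A mutant, all three cleavage aspartates alanine; Compound: single dose, 8.5 µM nominal compound, 0.8% DMSO; Replication: one well per compound; Signal: absorbance at 405 nm, 0 and 120 min; Schedule: 1 h preincubation plus 2 h reaction at 25 °C.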
Casp3 counter: inhibits human caspase-3 in UBC13 counter-screen. 1,400 tested, 4% active. shares compounds with UBC13 inh. inhibition, % at 20 µM. AID 488856. Recombinant caspase-3, Caspase-Glo 3/7 luminescence, 60 min;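 active = mean inhibition across replicates above about 26%, limit read from the data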
Target sequence (P42574 whole entry, looked up): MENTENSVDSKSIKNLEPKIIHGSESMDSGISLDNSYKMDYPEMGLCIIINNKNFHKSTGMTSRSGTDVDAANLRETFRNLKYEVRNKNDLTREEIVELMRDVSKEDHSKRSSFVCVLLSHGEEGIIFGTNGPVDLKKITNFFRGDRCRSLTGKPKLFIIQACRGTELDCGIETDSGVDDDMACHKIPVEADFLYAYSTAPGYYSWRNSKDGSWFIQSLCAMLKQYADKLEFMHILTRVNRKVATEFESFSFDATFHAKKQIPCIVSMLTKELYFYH
UBC13 conf: human UBC13 polyubiquitin inhibition, confirmed; shares compounds with UBC13 inh; 1,400 tested, 68% active; AID 488859; UBC13 polyubiquitination, TR-FRET, biochemical; inhibition, % at 10 µM; in the data active = inhibition above about 45%
Of the large screens only hits and unclear results are named; the others gave an inactive call (follow-up assays come after a bar, where shown). Compounds with a hit are over-represented: about 1.9% of the library has one in this group of screens.

COc1ccc(-c2sc3ccc(OC)cc3c2C#Cc2cncn2C)cc1	UBC13 inh 48 (no result: PHOSPHO1 block) | Casp3 counter inactive | UBC13 conf inactive
CCCCC(C(=O)NC(C)(C)C)N(Cc1ccccc1Cl)C(=O)c1snc(C(N)=O)c1N (stereo unspecified)	none (no result: proCasp7 act, IDE cell inh, procasp3 activ)
Cc1cc2nc(-c3cccnc3SCC(=O)NCc3ccco3)[nH]c2cc1C	none (no result: PHOSPHO1 block)
COc1cccc(/C=C2/Sc3ccc(C(=O)NCCN4CCCC4)cc3NC2=O)c1	UBC13 inh 50 | Casp3 counter inactive | UBC13 conf 74
O=S(=O)(NC1CCCCC1)c1ccc(Cl)nc1	UBC13 inh 50 | Casp3 counter inactive | UBC13 conf inactive
CCOC(=O)CCCSc1nnc(CCCCCN2C(=O)c3cccc4cccc(c34)C2=O)o1	UBC13 inh 52.7 | Casp3 counter inactive | UBC13 conf inactive
Cn1cccc1Cc1nnc(SCC(=O)Nc2ccc(F)cc2)n1CCc1ccccc1	none
CCc1ccc(OCCNc2cc(N3CCNC(C)C3)ccc2[N+](=O)[O-])cc1 (stereo unspecified)	UBC13 inh 68 (no result: PHOSPHO1 block) | Casp3 counter inactive | UBC13 conf 55
Cc1nnc2sc(SCC(=O)N3CCCCC3)nn2c1=O	none
CCOC(=O)C1=NN(c2ccccc2)C2C(=O)N(c3ccccc3OC)C(=O)C12 (stereo unspecified)	none
CCCC[C@H](CN[C@@H](CNC)[C@H](C)CC)NCCC12CCC(CC1)C2	UBC13 inh 48 | Casp3 counter inactive | UBC13 conf inactive
CCOC(=O)CNC(=O)CSc1nnc(Cn2c(=O)sc3ccccc32)n1C	none
O=C(NCCCN1CCCC1)c1ccc(Cn2c(=S)[nH]c3ccc(Br)cc3c2=O)cc1	UBC13 inh 47.8 (no result: IDE cell activ) | Casp3 counter inactive | UBC13 conf inconclusive
CC(C)CC(C(=O)NC1CCCC1)N(Cc1ccc2c(c1)OCO2)C(=O)c1snc(C(N)=O)c1N (stereo unspecified)	UBC13 inh 45.9 | Casp3 counter inactive | UBC13 conf inactive
CCc1ccccc1NC(=O)NNC(=O)c1ccc2ccccc2c1O	none
CCOC(=O)C(=NC1CCS(=O)(=O)C1)NNc1cc(Cl)ccc1Cl (stereo unspecified)	UBC13 inh 68.0 | Casp3 counter inactive | UBC13 conf 56.9
Cc1ccccc1CN1CCC(CNC(=O)C2CCCN(c3ncnc4c3nc3n4CCCCC3)C2)CC1 (stereo unspecified)	UBC13 inh 72 | Casp3 counter inactive | UBC13 conf 90
CCCCCOc1ccc(/C(C)=N/NC2=NCCN2)cc1	none
Cc1noc(C)c1NC(=O)N(C)C[C@H]1Oc2ccc(NC(=O)Cn3cnnn3)cc2C(=O)N([C@H](C)CO)C[C@@H]1C	none (no result: PHOSPHO1 block)
Cc1cc(NC(=O)C(C)SCC(=O)Nc2ccccc2C(C)(C)C)no1 (stereo unspecified)	none (no result: PHOSPHO1 block)
Oc1ccc(Cl)cc1Nc1nc(NCC2CCCO2)c2ccccc2n1 (stereo unspecified)	UBC13 inh 53.4 (no result: PHOSPHO1 block) | Casp3 counter inactive | UBC13 conf 66.6
Cc1nc2ccccn2c1C(=O)N/N=C/c1ccccc1[N+](=O)[O-]	UBC13 inh 63 | Casp3 counter inactive | UBC13 conf inactive
COc1ccc(N(C(=O)c2snc(C(N)=O)c2N)C(C(=O)NC2CCCCC2)c2ccc(C)o2)cc1 (stereo unspecified)	UBC13 inh 60 | Casp3 counter inactive | UBC13 conf 55
C[C@@H](NC(=O)c1[nH]cnc1C(=O)Nc1nccs1)c1ccccc1	none (no result: PHOSPHO1 block)
Cc1cccc(C)c1NC(=O)Cn1c(=O)n(CCCC(=O)NC2CCN(Cc3ccccc3)CC2)c(=O)c2ccccc21	UBC13 inh 85 | Casp3 counter inactive | UBC13 conf 105
COc1ccccc1NC(=O)CN1CCC(n2nnc3cc(F)ccc32)CC1	UBC13 inh 70 | Casp3 counter inactive | UBC13 conf 69
COc1ccc(C2CC(c3ccccc3Br)=NN2c2ccc(S(N)(=O)=O)cc2)cc1 (stereo unspecified)	none (no result: UBC13 inh, PHOSPHO1 block, IDE cell inh)
O=C(CSc1ccccc1F)NCCCN1CCCC1=O	none (no result: PHOSPHO1 block)
CC(=O)Nc1ccc2c(c1)C(=O)N(c1cccc(C)c1)C2=O	UBC13 inh 45.7 | Casp3 counter inactive | UBC13 conf inactive
COc1ccc(N(C)C(=O)c2cn(C)c(=O)c3cc(OC)c(OC)cc23)cc1	none (no result: PHOSPHO1 block)
CCCC(C(=O)NC(C)(C)C)N(Cc1ccccc1Cl)C(=O)c1snc(C(N)=O)c1N (stereo unspecified)	UBC13 inh 49 | Casp3 counter inactive | UBC13 conf 61
Cc1cccc(Nc2cc(C)c3c(O)cccc3n2)c1C	UBC13 inh 74 | Casp3 counter inactive | UBC13 conf 58
CCC(C)N(C(=O)c1csnn1)C(C(=O)NC1CCCC1)c1ccccc1F (stereo unspecified)	none
CCC1CCCCN1CCCNC(=O)C1CCN(c2ncnc3c2nc2n3CCCCC2)CC1 (stereo unspecified)	UBC13 inh 52.9 | Casp3 counter inactive | UBC13 conf 62.7
COc1ccc(Nc2cc(Nc3cc(OC)c(OC)c(OC)c3)ncn2)cc1	UBC13 inh 54.9 (no result: PHOSPHO1 block) | Casp3 counter inactive | UBC13 conf 58.2
CCOC1=NS(=O)(=O)c2ccccc21	none
CC(C)(C)c1cc(-c2nc(N)nc(N)n2)c(O)c(C(C)(C)C)c1	UBC13 inh 51.2 (no result: PHOSPHO1 block) | Casp3 counter inactive | UBC13 conf inactive
COc1ccc(Nc2nc(N3CCCC3)c3ccccc3n2)cc1	UBC13 inh 51 | Casp3 counter inactive | UBC13 conf 49
O=C(CSc1nnc(Nc2ccccc2)s1)NCc1ccco1	none
CCc1ccc(N(C(=O)c2snc(C(N)=O)c2N)C(C(=O)NC2CCCC2)c2ccco2)cc1 (stereo unspecified)	UBC13 inh 63.4 | Casp3 counter inactive | UBC13 conf 67.0
COc1ccc(-n2c(SC3CCOC3=O)nc3ccccc3c2=O)cc1Cl (stereo unspecified)	none
Cc1ccc(C(=O)NC(Cc2cccc(F)c2)C(=O)O)cc1 (stereo unspecified)	none (no result: UBC13 inh, PHOSPHO1 block, IDE cell inh)

Bioassay records deposited in PubChem BioAssay by several laboratories.
